Test system: NCI-H522
Assay: Growth inhibition of human NCI-H522 cells assessed as cell growth at 0.01 uM incubated for 48 hrs by sulforhodamine B assay relative to control
Format: functional
Conditions: read-out: Activity

Compound	growth at 0.01 µM [%]
CN1CCc2nc3sc(C(N)=O)c(N)c3c(-c3cccs3)c2C1	96

Test system: COLO 205
Assay: Growth inhibition of human COLO 205 cells assessed as cell growth at 0.01 uM incubated for 48 hrs by sulforhodamine B assay relative to control
Format: functional
Conditions: read-out: Activity
In short: (§1)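 NCI Developmental Therapeutics Program NCI60 panel. Compounds that were active in the 10 µM one-dose screen went on to dose–response testing. Growth at each concentration is expressed relative to untreated control (100%). GI50 (concentration giving 50% of maximal inhibition of proliferation) and TGI (concentration giving total growth inhibition) were derived from the curves.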

Compound	growth at 0.01 µM [%]
CN1CCc2nc3sc(C(N)=O)c(N)c3c(-c3cccs3)c2C1	105

Test system: Malme-3M
Assay: Growth inhibition of human Malme-3M cells assessed as cell growth at 0.01 uM incubated for 48 hrs by sulforhodamine B assay relative to control
Format: functional
Conditions: read-out: Activity

Compound	growth at 0.01 µM [%]
CN1CCc2nc3sc(C(N)=O)c(N)c3c(-c3cccs3)c2C1	104

Test system: UACC-257
Assay: Growth inhibition of human UACC-257 cells assessed as cell growth at 0.01 uM incubated for 48 hrs by sulforhodamine B assay relative to control
Format: functional
Conditions: read-out: Activity

Compound	growth at 0.01 µM [%]
CN1CCc2nc3sc(C(N)=O)c(N)c3c(-c3cccs3)c2C1	97

Test system: RXF 393
Assay: Growth inhibition of human RXF 393 cells assessed as cell growth at 0.01 uM incubated for 48 hrs by sulforhodamine B assay relative to control
Format: functional
Conditions: read-out: Activity

Compound	growth at 0.01 µM [%]
CN1CCc2nc3sc(C(N)=O)c(N)c3c(-c3cccs3)c2C1	97

Test system: MDA-MB-231
Assay: Growth inhibition of human MDA-MB-231 cells assessed as cell growth at 0.01 uM incubated for 48 hrs by sulforhodamine B assay relative to control
Format: functional
Conditions: read-out: Activity

Compound	growth at 0.01 µM [%]
CN1CCc2nc3sc(C(N)=O)c(N)c3c(-c3cccs3)c2C1	106

Test system: T47D
Assay: Growth inhibition of human T47D cells assessed as cell growth at 0.01 uM incubated for 48 hrs by sulforhodamine B assay relative to control
Format: functional
Conditions: read-out: Activity

Compound	growth at 0.01 µM [%]
CN1CCc2nc3sc(C(N)=O)c(N)c3c(-c3cccs3)c2C1	97

Test system: K562
Assay: Growth inhibition of human K562 cells assessed as cell growth at 0.1 uM incubated for 48 hrs by sulforhodamine B assay relative to control
Format: functional
Conditions: read-out: Activity

Compound	growth at 0.1 µM [%]
CN1CCc2nc3sc(C(N)=O)c(N)c3c(-c3cccs3)c2C1	97

Test system: HOP-62
Assay: Growth inhibition of human HOP-62 cells assessed as cell growth at 0.1 uM incubated for 48 hrs by sulforhodamine B assay relative to control
Format: functional
Conditions: read-out: Activity

Compound	growth at 0.1 µM [%]
CN1CCc2nc3sc(C(N)=O)c(N)c3c(-c3cccs3)c2C1	104

Test system: SK-MEL-2
Assay: Growth inhibition of human SK-MEL-2 cells assessed as cell growth at 0.1 uM incubated for 48 hrs by sulforhodamine B assay relative to control
Format: functional
Conditions: read-out: Activity

Compound	growth at 0.1 µM [%]
CN1CCc2nc3sc(C(N)=O)c(N)c3c(-c3cccs3)c2C1	114

Test system: IGROV-1
Assay: Growth inhibition of human IGROV-1 cells assessed as cell growth at 0.1 uM incubated for 48 hrs by sulforhodamine B assay relative to control
Format: functional
Conditions: read-out: Activity

Compound	growth at 0.1 µM [%]
CN1CCc2nc3sc(C(N)=O)c(N)c3c(-c3cccs3)c2C1	116

Test system: OVCAR-8
Assay: Growth inhibition of human OVCAR-8 cells assessed as cell growth at 0.1 uM incubated for 48 hrs by sulforhodamine B assay relative to control
Format: functional
Conditions: read-out: Activity

Compound	growth at 0.1 µM [%]
CN1CCc2nc3sc(C(N)=O)c(N)c3c(-c3cccs3)c2C1	96

Test system: BT-549
Assay: Growth inhibition of human BT-549 cells assessed as cell growth at 0.1 uM incubated for 48 hrs by sulforhodamine B assay relative to control
Format: functional
Conditions: read-out: Activity

Compound	growth at 0.1 µM [%]
CN1CCc2nc3sc(C(N)=O)c(N)c3c(-c3cccs3)c2C1	114

Test system: RPMI-8226
Assay: Growth inhibition of human RPMI-8226 cells assessed as cell growth at 1 uM incubated for 48 hrs by sulforhodamine B assay relative to control
Format: functional
Conditions: read-out: Activity

Compound	growth at 1 µM [%]
CN1CCc2nc3sc(C(N)=O)c(N)c3c(-c3cccs3)c2C1	119

Test system: HOP-62
Assay: Growth inhibition of human HOP-62 cells assessed as cell growth at 1 uM incubated for 48 hrs by sulforhodamine B assay relative to control
Format: functional
Conditions: read-out: Activity

Compound	growth at 1 µM [%]
CN1CCc2nc3sc(C(N)=O)c(N)c3c(-c3cccs3)c2C1	102

Test system: MDA-MB-435
Assay: Growth inhibition of human MDA-MB-435 cells assessed as cell growth at 1 uM incubated for 48 hrs by sulforhodamine B assay relative to control
Format: functional
Conditions: read-out: Activity

Compound	growth at 1 µM [%]
CN1CCc2nc3sc(C(N)=O)c(N)c3c(-c3cccs3)c2C1	90

Test system: UACC-257
Assay: Growth inhibition of human UACC-257 cells assessed as cell growth at 1 uM incubated for 48 hrs by sulforhodamine B assay relative to control
Format: functional
Conditions: read-out: Activity

Compound	growth at 1 µM [%]
CN1CCc2nc3sc(C(N)=O)c(N)c3c(-c3cccs3)c2C1	111

Test system: MDA-MB-468
Assay: Growth inhibition of human MDA-MB-468 cells assessed as cell growth at 1 uM incubated for 48 hrs by sulforhodamine B assay relative to control
Format: functional
Conditions: read-out: Activity

Compound	growth at 1 µM [%]
CN1CCc2nc3sc(C(N)=O)c(N)c3c(-c3cccs3)c2C1	77

Test system: NCI-H460
Assay: Growth inhibition of human NCI-H460 cells assessed as cell growth at 100 uM incubated for 48 hrs by sulforhodamine B assay relative to control
Format: functional
Conditions: read-out: Activity

Compound	growth at 100 µM [%]
CN1CCc2nc3sc(C(N)=O)c(N)c3c(-c3cccs3)c2C1	2

Test system: COLO 205
Assay: Growth inhibition of human COLO 205 cells assessed as cell growth at 100 uM incubated for 48 hrs by sulforhodamine B assay relative to control
Format: functional
Conditions: read-out: Activity
In short: as §1

Compound	growth at 100 µM [%]
CN1CCc2nc3sc(C(N)=O)c(N)c3c(-c3cccs3)c2C1	-60

Test system: LOX IMVI
Assay: Growth inhibition of human LOX IMVI cells assessed as cell growth at 100 uM incubated for 48 hrs by sulforhodamine B assay relative to control
Format: functional
Conditions: read-out: Activity

Compound	growth at 100 µM [%]
CN1CCc2nc3sc(C(N)=O)c(N)c3c(-c3cccs3)c2C1	2

Test system: SK-MEL-2
Assay: Growth inhibition of human SK-MEL-2 cells assessed as cell growth at 100 uM incubated for 48 hrs by sulforhodamine B assay relative to control
Format: functional
Conditions: read-out: Activity

Compound	growth at 100 µM [%]
CN1CCc2nc3sc(C(N)=O)c(N)c3c(-c3cccs3)c2C1	-45

Test system: SK-MEL-28
Assay: Growth inhibition of human SK-MEL-28 cells assessed as cell growth at 100 uM incubated for 48 hrs by sulforhodamine B assay relative to control
Format: functional
Conditions: read-out: Activity

Compound	growth at 100 µM [%]
CN1CCc2nc3sc(C(N)=O)c(N)c3c(-c3cccs3)c2C1	-18

Test system: IGROV-1
Assay: Growth inhibition of human IGROV-1 cells assessed as cell growth at 100 uM incubated for 48 hrs by sulforhodamine B assay relative to control
Format: functional
Conditions: read-out: Activity

Compound	growth at 100 µM [%]
CN1CCc2nc3sc(C(N)=O)c(N)c3c(-c3cccs3)c2C1	9

Test system: MOLT-4
Assay: Growth inhibition of human MOLT-4 cells incubated for 48 hrs by sulforhodamine B assay
Format: functional
Conditions: not given
In short: (§2)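 NCI60 panel at the NCI Developmental Therapeutics Program. Only compounds active in the 10 µM screen went to dose-response testing. GI50, the concentration giving 50% of maximal inhibition of proliferation, and TGI, the concentration giving total growth inhibition, were derived from the dose-response curves.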

Compound	GI50 [nM]	TGI [µM]
CN1CCc2nc3sc(C(N)=O)c(N)c3c(-c3cccs3)c2C1	2890	48.4

Same assay, conditions: read-out: LC50 (the source's name)

Compound	CC50 [µM]
CN1CCc2nc3sc(C(N)=O)c(N)c3c(-c3cccs3)c2C1	> 100

Test system: A549
Assay: Growth inhibition of human A549/ATCC cells incubated for 48 hrs by sulforhodamine B assay
Format: functional
Conditions: not given
In short: as §1

Compound	GI50 [µM]	TGI [µM]
CN1CCc2nc3sc(C(N)=O)c(N)c3c(-c3cccs3)c2C1	3.37	> 100

Same assay, conditions: read-out: LC50 (the source's name)

Compound	CC50 [µM]
CN1CCc2nc3sc(C(N)=O)c(N)c3c(-c3cccs3)c2C1	> 100

Test system: NCI-H226
Assay: Growth inhibition of human NCI-H226 cells incubated for 48 hrs by sulforhodamine B assay
Format: functional
Conditions: not given
In short: as §2

Compound	GI50 [µM]	TGI [µM]
CN1CCc2nc3sc(C(N)=O)c(N)c3c(-c3cccs3)c2C1	3.16	> 100

Same assay, conditions: read-out: LC50 (the source's name)

Compound	CC50 [µM]
CN1CCc2nc3sc(C(N)=O)c(N)c3c(-c3cccs3)c2C1	> 100

Test system: UACC-62
Assay: Growth inhibition of human UACC-62 cells incubated for 48 hrs by sulforhodamine B assay
Format: functional
Conditions: not given
In short: (§3)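 NCI DTP 60-line human tumour panel. Dose-response curves were run only for ligands active in the initial 10 µM screen. GI50 (concentration giving 50% of maximal inhibition of proliferation) and TGI (concentration giving total growth inhibition) were derived from these curves.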

Compound	GI50 [nM]	LC50 [µM]	TGI [µM]
CN1CCc2nc3sc(C(N)=O)c(N)c3c(-c3cccs3)c2C1	2380	72.2	6.56

Test system: IGROV-1
Assay: Growth inhibition of human IGROV-1 cells incubated for 48 hrs by sulforhodamine B assay
Format: functional
Conditions: not given
In short: as §2

Compound	GI50 [µM]	LC50 [µM]	TGI [µM]
CN1CCc2nc3sc(C(N)=O)c(N)c3c(-c3cccs3)c2C1	5.16	> 100	> 100

Test system: OVCAR-4
Assay: Growth inhibition of human OVCAR-4 cells incubated for 48 hrs by sulforhodamine B assay
Format: functional
Conditions: not given
In short: as §3

Compound	GI50 [µM]	TGI [µM]
CN1CCc2nc3sc(C(N)=O)c(N)c3c(-c3cccs3)c2C1	7.38	> 100

Same assay, conditions: read-out: LC50 (the source's name)

Compound	CC50 [µM]
CN1CCc2nc3sc(C(N)=O)c(N)c3c(-c3cccs3)c2C1	> 100

Test system: UO-31
Assay: Growth inhibition of human UO-31 cells incubated for 48 hrs by sulforhodamine B assay
Format: functional
Conditions: not given
In short: as §3

Compound	GI50 [µM]	TGI [µM]
CN1CCc2nc3sc(C(N)=O)c(N)c3c(-c3cccs3)c2C1	3.47	> 100

Same assay, conditions: read-out: LC50 (the source's name)

Compound	CC50 [µM]
CN1CCc2nc3sc(C(N)=O)c(N)c3c(-c3cccs3)c2C1	> 100

Reference: ChEMBL document CHEMBL4715736, “Identification of anticancer agents based on the thieno[2,3-b]pyridine and 1H-pyrazole molecular scaffolds” (2016)
